Experimental data taken from ChEMBL document CHEMBL2331115, “Development of silicon-containing bis-phenol derivatives as androgen receptor antagonists: selectivity switching by C/Si exchange” (Bioorg Med Chem, 2013).
pEC50, pIC50: −log10 of the molar value. The source made the active and inactive calls. The rule behind the calls is not given here.

Columns and labels:
[1] = target: T1, Vitamin D3 receptor (Homo sapiens) (UniProt P11473); assay: Agonist activity at CMX-GAL4 tagged human VDR expressed in HEK293 cells assessed as increase in transcriptional activity by luciferase reporter gene assay; type: cell-based
T1 sequence (whole entry): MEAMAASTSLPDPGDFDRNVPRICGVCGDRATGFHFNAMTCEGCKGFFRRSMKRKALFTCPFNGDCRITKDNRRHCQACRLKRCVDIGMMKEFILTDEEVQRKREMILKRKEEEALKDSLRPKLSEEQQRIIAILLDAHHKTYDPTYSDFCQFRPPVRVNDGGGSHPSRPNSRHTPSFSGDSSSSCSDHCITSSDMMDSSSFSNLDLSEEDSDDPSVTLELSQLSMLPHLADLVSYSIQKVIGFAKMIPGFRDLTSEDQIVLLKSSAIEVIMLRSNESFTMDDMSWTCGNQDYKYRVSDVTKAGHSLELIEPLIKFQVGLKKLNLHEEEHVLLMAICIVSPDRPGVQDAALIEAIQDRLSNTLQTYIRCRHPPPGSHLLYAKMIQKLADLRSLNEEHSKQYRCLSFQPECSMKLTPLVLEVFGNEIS
Outline: (§1)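 GAL4-hVDR ligand-binding fusion (CMX-GAL4 N-hVDR, 15 ng/well) cotransfected by calcium phosphate into HEK293 cells with TK-MH100x4-Luc reporter (50 ng) and β-galactosidase plasmid (10 ng). Cells grown in DMEM with 5% FBS, 37 °C, 5% CO2. Compound added 22 h post-transfection and cells harvested 16–20 h later. Luciferase normalized to β-galactosidase, means of triplicates. PC50 is the concentration giving 50% of the positive-control response.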

Androgen receptor = target: T2, Androgen receptor (Homo sapiens, UniProt P10275); assay: Antagonist activity at human androgen receptor expressed in HEK293 cells assessed as inhibition of transcriptional activity by luciferase and beta-galactosidase reporter gene assay; type: cell-based
T2 sequence (P10275 whole entry): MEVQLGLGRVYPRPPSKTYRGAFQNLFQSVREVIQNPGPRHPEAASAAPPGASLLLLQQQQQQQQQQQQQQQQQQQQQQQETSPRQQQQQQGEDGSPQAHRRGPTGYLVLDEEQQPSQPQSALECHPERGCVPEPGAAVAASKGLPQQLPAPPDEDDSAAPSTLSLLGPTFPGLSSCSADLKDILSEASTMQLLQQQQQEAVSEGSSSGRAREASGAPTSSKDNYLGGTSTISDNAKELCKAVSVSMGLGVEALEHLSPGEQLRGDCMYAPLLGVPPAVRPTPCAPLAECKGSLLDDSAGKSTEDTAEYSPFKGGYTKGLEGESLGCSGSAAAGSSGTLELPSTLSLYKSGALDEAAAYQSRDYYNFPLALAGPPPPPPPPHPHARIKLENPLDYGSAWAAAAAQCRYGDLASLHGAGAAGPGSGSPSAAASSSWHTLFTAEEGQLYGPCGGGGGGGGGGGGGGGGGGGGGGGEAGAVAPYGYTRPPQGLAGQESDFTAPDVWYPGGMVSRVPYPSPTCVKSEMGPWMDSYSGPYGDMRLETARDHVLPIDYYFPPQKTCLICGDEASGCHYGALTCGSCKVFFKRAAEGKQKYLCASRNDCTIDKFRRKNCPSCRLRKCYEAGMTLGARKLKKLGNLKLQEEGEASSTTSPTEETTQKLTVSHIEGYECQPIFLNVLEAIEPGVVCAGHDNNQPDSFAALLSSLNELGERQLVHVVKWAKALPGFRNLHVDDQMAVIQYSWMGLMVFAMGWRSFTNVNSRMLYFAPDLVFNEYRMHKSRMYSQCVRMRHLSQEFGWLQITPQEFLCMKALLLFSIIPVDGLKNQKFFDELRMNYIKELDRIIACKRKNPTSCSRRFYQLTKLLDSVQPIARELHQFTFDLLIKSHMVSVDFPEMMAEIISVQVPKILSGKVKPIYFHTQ

[2] = target: T3, Androgen receptor (Homo sapiens) (UniProt P10275); assay: Agonist activity at human androgen receptor expressed in HEK293 cells assessed as increase in transcriptional activity in presence of 0.3 nM testosterone by luciferase and beta-galactosidase reporter gene assay; type: cell-based
T3 sequence (whole entry): T2 sequence (P10275 whole entry)
Outline: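 HEK293 cells in DMEM with 5% FBS, calcium-phosphate cotransfected with pSG5-hAR (33 ng/well), ARE-tlc-Luc reporter (33 ng) and β-galactosidase plasmid (10 ng). Compounds added 22 h after transfection, with 0.3 nM testosterone present. Harvested about 16–20 h later. Luciferase read and normalized to β-galactosidase, means of triplicates.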

HL-60 = assay: Induction of monocytic cell differentiation in human HL60 cells
LNCaP = assay: Growth inhibition of human LNCAP cells
Vitamin D3 receptor = target: T4, Vitamin D3 receptor (Homo sapiens, UniProt P11473); assay: Agonist activity at VDR (unknown origin) by reporter gene assay; outline: as §1
T4 sequence (P11473 whole entry): T1 sequence (whole entry)

Homo sapiens = species: Homo sapiens; assay: Selectivity index, ratio of agonist PC50 for CMX-GAL4 tagged human VDR to antagonist IC50 for human androgen receptor
Outline: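 Ratio of VDR PC50 to AR IC50. VDR PC50 comes from the GAL4-hVDR luciferase assay in HEK293 cells (50% of positive-control activity). AR IC50 is inhibition of hAR/ARE-luciferase transcription in HEK293 cells under testosterone, both β-galactosidase-normalized, means of three experiments.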

[3] = target: Androgen receptor (Mus musculus) (UniProt P19091); assay: Agonist activity at androgen receptor in androgen-dependent mouse SC3 cells assessed as stimulation of cell growth after 3 days; type: cell-based; conditions: SC-3
Outline: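 Androgen-dependent mouse Shionogi carcinoma SC-3 cells grown 3 days at 37 °C, 5% CO2 in MEM-Alpha with 2% FBS plus test compound. Growth promotion scored by cell count.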

[4] = target: Androgen receptor (Mus musculus) (UniProt P19091); assay: Potency index, ratio of IC50 for hydroxyflutamide to IC50 for compound against androgen receptor in androgen-dependent mouse SC3 cells assessed as inhibition of testosterone-induced cell growth after 3 days; type: cell-based; conditions: SC-3
Outline: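 SC-3 cells cultured 3 days at 37 °C, 5% CO2 in MEM-Alpha with 2% FBS and 10 nM testosterone, with or without compound. Cell number with testosterone alone set as 100%. IC50 is the concentration halving the testosterone-induced increase in cells, means of three experiments. Index is the reference antagonist IC50 divided by the compound IC50.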

Sequence of Androgen receptor (Mus musculus) (P19091 whole entry): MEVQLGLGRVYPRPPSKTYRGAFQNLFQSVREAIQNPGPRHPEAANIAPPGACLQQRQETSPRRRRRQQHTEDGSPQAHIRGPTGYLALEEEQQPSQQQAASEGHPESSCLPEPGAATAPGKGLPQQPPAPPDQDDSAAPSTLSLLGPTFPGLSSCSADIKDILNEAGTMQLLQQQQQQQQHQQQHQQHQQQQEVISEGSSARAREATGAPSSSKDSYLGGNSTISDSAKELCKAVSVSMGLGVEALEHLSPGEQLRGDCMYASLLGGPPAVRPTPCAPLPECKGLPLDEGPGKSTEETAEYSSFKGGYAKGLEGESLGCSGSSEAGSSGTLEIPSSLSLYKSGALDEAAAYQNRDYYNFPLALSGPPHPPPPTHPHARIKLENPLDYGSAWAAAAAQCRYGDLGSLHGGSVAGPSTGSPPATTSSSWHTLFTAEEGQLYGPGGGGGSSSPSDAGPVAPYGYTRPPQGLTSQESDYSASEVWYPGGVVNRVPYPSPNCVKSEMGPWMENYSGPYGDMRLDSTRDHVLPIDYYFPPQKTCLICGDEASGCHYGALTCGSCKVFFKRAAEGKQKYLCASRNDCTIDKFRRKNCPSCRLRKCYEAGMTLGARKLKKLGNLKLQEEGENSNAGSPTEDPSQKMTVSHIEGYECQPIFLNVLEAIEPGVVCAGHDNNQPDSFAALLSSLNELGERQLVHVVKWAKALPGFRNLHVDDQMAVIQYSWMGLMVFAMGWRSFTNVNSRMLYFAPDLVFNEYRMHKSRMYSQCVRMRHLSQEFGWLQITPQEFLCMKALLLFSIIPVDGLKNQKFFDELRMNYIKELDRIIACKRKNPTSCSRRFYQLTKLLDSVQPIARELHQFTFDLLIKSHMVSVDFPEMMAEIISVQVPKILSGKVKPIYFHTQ

SMILES: CC[Si](CC)(c1ccc(O)c(C)c1)c1ccc(OC[C@H](O)C(C)(C)C)c(C)c1
- PC50 [1]: 8.2 µM
- pIC50 (Androgen receptor): < 5.00

SMILES: CCC(CC)(c1ccc(OCC(=O)C(C)(C)C)c(C)c1)c1ccc(OCC(=O)C(C)(C)C)c(C)c1
- Activity [2]: inactive
- PC50 [1]: 4.6 µM
- pEC50 (HL-60): 7.52
- pEC50 (LNCaP): 7.70
- pEC50 (Vitamin D3 receptor): 7.40
- Selectivity Index (Homo sapiens): < 0.46
- pIC50 (Androgen receptor): < 5.00

SMILES: CC[Si](CC)(c1ccc(OC[C@H](O)CO)c(C)c1)c1ccc(OC[C@H](O)C(C)(C)C)c(C)c1
- PC50 [1]: 2.1 µM
- Selectivity Index (Homo sapiens): 0.31
- pIC50 (Androgen receptor): 5.17

SMILES: CCC(CC)(c1ccc(OCC(O)CO)c(C)c1)c1ccc(OCC(O)C(C)(C)C)c(C)c1 (mixture of isomers) [LG-190178]
- Activity [2]: inactive
- PC50 [1]: 0.14 µM
- pEC50 (HL-60): 7.52
- pEC50 (LNCaP): 7.70
- pIC50 (Androgen receptor): < 5.00

SMILES: CC[Si](CC)(c1ccc(OC[C@@H](O)CO)c(C)c1)c1ccc(OC[C@H](O)C(C)(C)C)c(C)c1 (mixture of isomers)
- PC50 [1]: 0.81 µM
- Selectivity Index (Homo sapiens): 0.14
- pIC50 (Androgen receptor): 5.24

SMILES: CC(C)(O)C(=O)Nc1ccc([N+](=O)[O-])c(C(F)(F)F)c1
- PC50 [1]: inactive

SMILES: CC[Si](CC)(c1ccc(OCC(=O)C(C)(C)C)c(C)c1)c1ccc(OC[C@H](O)CO)c(C)c1
- Activity [3]: inactive
- PC50 [1]: 3.7 µM
- Selectivity Index (Homo sapiens): 0.93
- pIC50 (Androgen receptor): 5.40

SMILES: CC[Si](CC)(c1ccc(OC[C@@H](O)CO)c(C)c1)c1ccc(OC[C@@H](O)C(C)(C)C)c(C)c1
- PC50 [1]: 2.2 µM
- Selectivity Index (Homo sapiens): 0.27
- pIC50 (Androgen receptor): 5.08

SMILES: CC[Si](CC)(c1ccc(NC[C@H](O)CO)c(C)c1)c1ccc(OCC(=O)C(C)(C)C)c(C)c1
- PC50 [1]: 2.5 µM
- pIC50 (Androgen receptor): < 5.00

SMILES: CC[Si](CC)(c1ccc(OCC(=O)C(C)(C)C)c(C)c1)c1ccc(OC[C@@H](O)CO)c(C)c1
- PC50 [1]: 2 µM
- pIC50 (Androgen receptor): < 5.00

SMILES: CC[Si](CC)(c1ccc(OCC(=O)C(C)(C)C)c(C)c1)c1ccc(OCC2CO2)c(C)c1 (racemic)
- Activity [2]: inactive
- PC50 [1]: 4.8 µM
- Selectivity Index (Homo sapiens): 0.48
- pIC50 (Androgen receptor): < 5.00

SMILES: CC[Si](CC)(c1ccc(OCC(=O)C(C)(C)C)c(C)c1)c1ccc(OCC(=O)C(C)(C)C)c(C)c1
- Activity [2]: inactive
- PC50 [1]: > 30 µM
- Selectivity Index (Homo sapiens): > 4.8
- pIC50 (Androgen receptor): 5.21

SMILES: CC[Si](CC)(c1ccc(OC[C@H](O)CO)c(C)c1)c1ccc(OC[C@@H](O)C(C)(C)C)c(C)c1
- Activity [3]: inactive
- PC50 [1]: > 10 µM
- Ratio IC50 [4]: 20
- Selectivity Index (Homo sapiens): > 1.4
- pIC50 (Androgen receptor): 5.13

SMILES: CCC(CC)(c1ccc(OCC(=O)C(C)(C)C)c(C)c1)c1ccc(OCC2CO2)c(C)c1 (racemic)
- Activity [2]: inactive
- PC50 [1]: 0.68 µM
- Selectivity Index (Homo sapiens): < 0.068
- pIC50 (Androgen receptor): < 5.00

SMILES: CC[Si](CC)(c1ccc(NC[C@@H](O)CO)c(C)c1)c1ccc(OCC(=O)C(C)(C)C)c(C)c1
- PC50 [1]: 7 µM
- pIC50 (Androgen receptor): < 5.00

SMILES: CC[Si](CC)(c1ccc(OCC(O)CO)c(C)c1)c1ccc(OCC(O)C(C)(C)C)c(C)c1 (mixture of isomers)
- Activity [2]: inactive
- PC50 [1]: 0.92 µM
- Selectivity Index (Homo sapiens): 0.14
- pIC50 (Androgen receptor): 5.17
